From ChEMBL document CHEMBL4706600, “Synthesis, molecular modeling, in vivo study and anticancer activity against prostate cancer of (+) (S)-naproxen derivatives” (Eur J Med Chem, 2020)
One block for each molecule: values may come before it. Calls of active or inactive are those of the source. The rule behind the calls is not given here.

Experiments:
PC-3 = assay: Cytotoxicity against human PC-3 cells assessed as reduction in cell viability by […]; type: functional, cell-based
Summary of the method: (§1)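 Growth of PC-3, DU-145 and LNCaP prostate cancer lines read by MTS tetrazolium proliferation assay. Cisplatin served as the positive reference standard.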

LNCaP [1] = assay: Cytotoxicity against human LNCaP cells assessed as reduction in cell viability by […]; type: functional, cell-based; summary of the method: as §1
DU-145 = assay: Cytotoxicity against human DU-145 cells assessed as reduction in cell viability by […]; type: functional, cell-based; summary of the method: as §1
[2] = molecular target: Methionine aminopeptidase 2 (Homo sapiens) (UniProt P50579); assay: Inhibition of MetAP2 in human LNCaP cells assessed as reduction in ERK/MAPK phosphorylation at 5 to 20 uM incubated upto 120 mins by Western blot analysis; type: cell-based; conditions: dose 5-20 µM, time min <=120
Summary of the method: (§2)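 LNCaP cells (1×10^6 per well, n = 3) plated in phenol-red-free RPMI-1640 with 1% FBS for 24 h, then exposed at 5 and 20 µM for 0, 15, 60 and 120 min. Lysates were assayed for total protein, and phosphorylated AKT, ERK, p38 and JNK were detected by Western blot.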
Target sequence in this assay (P50579 2-478 limits assumed): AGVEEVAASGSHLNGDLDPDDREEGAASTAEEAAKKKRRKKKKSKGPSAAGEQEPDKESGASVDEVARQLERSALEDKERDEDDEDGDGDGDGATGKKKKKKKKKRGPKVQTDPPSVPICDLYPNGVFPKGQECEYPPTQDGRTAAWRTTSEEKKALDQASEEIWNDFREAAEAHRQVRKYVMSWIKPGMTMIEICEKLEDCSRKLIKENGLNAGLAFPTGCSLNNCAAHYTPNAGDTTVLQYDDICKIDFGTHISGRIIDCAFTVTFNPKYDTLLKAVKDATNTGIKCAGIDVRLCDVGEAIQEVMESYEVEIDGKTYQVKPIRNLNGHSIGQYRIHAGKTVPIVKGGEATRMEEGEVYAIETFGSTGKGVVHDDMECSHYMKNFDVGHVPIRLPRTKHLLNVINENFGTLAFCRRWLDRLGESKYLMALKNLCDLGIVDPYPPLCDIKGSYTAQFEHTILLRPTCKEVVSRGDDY

[3] = molecular target: Methionine aminopeptidase 2 (Homo sapiens) (UniProt P50579); assay: Inhibition of MetAP2 in human LNCaP cells assessed as reduction in AKT phosphorylation at 5 to 20 uM incubated upto 120 mins by Western blot analysis; type: cell-based; conditions: dose 5-20 µM, time min <=120; summary of the method: as §2
Target sequence in this assay (P50579 2-478 limits assumed): as above

[4] = molecular target: Methionine aminopeptidase 2 (Homo sapiens) (UniProt P50579); assay: Inhibition of MetAP2 in human LNCaP cells assessed as reduction in JNK/MAPK phosphorylation at 5 to 20 uM incubated upto 120 mins by Western blot analysis; type: cell-based; conditions: dose 5-20 µM, time min <=120; summary of the method: as §2
Target sequence in this assay (P50579 2-478 limits assumed): as above

[5] = molecular target: Methionine aminopeptidase 2 (Homo sapiens) (UniProt P50579); assay: Inhibition of MetAP2 in human LNCaP cells assessed as reduction in P28/MAPK phosphorylation at 5 to 20 uM incubated upto 120 mins by Western blot analysis; type: cell-based; conditions: dose 5-20 µM; summary of the method: as §2
Target sequence in this assay (P50579 2-478 limits assumed): as above

[6] = Toxicity in mouse assessed as effect on phosphate level measured after 3 days by blood analyser(reference value: 10.07+/- 1.06 mg/dl); type: tissue-based; conditions: 72 h, time 3 day
[7] = Toxicity in mouse assessed as effect on potassium level measured after 3 days by blood analyser(reference value: 10.7+/-2.2 mmol/l); type: tissue-based; conditions: 72 h, time 3 day
[8] = Toxicity in mouse assessed as effect on blood urea nitrogen level measured after 3 days by blood analyser(reference value: 27+/- 2.6 mg/dl); conditions: in vivo, 72 h, time 3 day
[9] = Toxicity in mouse assessed as effect on globulin level measured after 3 days by blood analyser(reference value: 3.17+/-0.31 g/dl); type: tissue-based; conditions: 72 h, time 3 day
LNCaP [10] = assay: Antitumor activity against human LNCaP cells xenografted in mouse assessed as decrease in ROI of cancer tissue at 0.27 mg measured after 15 days by IVIS image analysis; type: functional; conditions: time 15 day
Summary of the method: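 LNCaP cells (5×10^6–6×10^6 cells/100 µL) injected subcutaneously into male nude mice; treatment given over 15 days, with controls receiving saline intraperitoneally every 4 days. Cancerous tissue visualized by in vivo imaging (IVIS).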

[11] = molecular target: Methionine aminopeptidase 2 (Homo sapiens) (UniProt P50579); assay: Inhibition of MetAP2 (unknown origin) incubated measured at 12.5 to 200 uM for 30 mins by spectrophotometric analysis; conditions: dose 12.5-200 µM
Target sequence in this assay (P50579 whole entry, looked up): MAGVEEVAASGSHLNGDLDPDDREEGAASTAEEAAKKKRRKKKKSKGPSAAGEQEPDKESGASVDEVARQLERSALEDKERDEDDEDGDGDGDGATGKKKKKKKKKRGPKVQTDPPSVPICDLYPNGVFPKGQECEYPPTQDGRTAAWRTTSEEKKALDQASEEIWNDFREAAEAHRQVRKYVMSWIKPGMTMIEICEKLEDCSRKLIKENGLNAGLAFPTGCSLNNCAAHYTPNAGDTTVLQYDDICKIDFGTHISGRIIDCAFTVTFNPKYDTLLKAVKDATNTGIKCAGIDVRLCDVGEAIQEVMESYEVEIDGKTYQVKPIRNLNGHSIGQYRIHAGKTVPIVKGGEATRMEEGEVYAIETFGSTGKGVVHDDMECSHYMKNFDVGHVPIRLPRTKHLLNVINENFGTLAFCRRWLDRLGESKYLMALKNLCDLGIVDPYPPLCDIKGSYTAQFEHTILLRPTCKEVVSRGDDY

[12] = Toxicity in mouse assessed as effect on glucose level measured after 3 days by blood analyser(reference value: 192+/- 33 mg/dl); type: tissue-based; conditions: 72 h, time 3 day
[13] = Toxicity in mouse assessed as effect on total bilirubin level measured after 3 days by blood analyser(reference value: 0.27+/- 0.05 mg/dl); type: tissue-based; conditions: 72 h, time 3 day
LNCaP [14] = assay: Induction of apoptosis in human LNCAP cells assessed as down regulation of Bcl-2 expression upto 20 uM measured after 6 hrs by Rt-PCR; type: functional, cell-based; conditions: dose microM <=20, time 6.0 hrs
LNCaP [15] = assay: Induction of apoptosis in human LNCAP cells assessed as up regulation of Bax expression upto 20 uM measured after 6 hrs by Rt-PCR; type: functional, cell-based; conditions: dose microM <=20, time 6.0 hrs, TDE = time-dependent effect
[16] = Toxicity in mouse assessed as effect on sodium level measured after 3 days by blood analyser(reference value: 148.33+/-1.89 mmol/l); type: tissue-based; conditions: 72 h, time 3 day
LNCaP [17] = assay: Induction of apoptosis in human LNCAP cells assessed as up regulation of Caspase 9 expression upto 20 uM measured after 6 hrs by Rt-PCR; type: functional, cell-based; conditions: dose microM <=20, time 6.0 hrs, TDE = time-dependent effect
[18] = Toxicity in mouse assessed as effect on alanine transaminase level measured after 3 days by blood analyser(reference value: 679.50+/- 71.5 u/l); type: tissue-based; conditions: 72 h, time 3 day
[19] = Toxicity in mouse assessed as effect on alkaline phosphatase level measured after 3 days by blood analyser(reference value: 144.50+/- 83.5 u/l); type: tissue-based; conditions: 72 h, time 3 day
LNCaP [20] = assay: Induction of apoptosis in human LNCAP cells assessed as up regulation of Caspase 3 expression upto 20 uM measured after 6 hrs by Rt-PCR; type: functional, cell-based; conditions: dose microM <=20, time 6.0 hrs, TDE = time-dependent effect
[21] = Toxicity in mouse assessed as effect on keratin level measured after 3 days by blood analyser(reference value: 0.2+/- 0.07 mg/dl); type: tissue-based; conditions: 72 h, time 3 day
[22] = Toxicity in mouse assessed as effect on total protein level measured after 3 days by blood analyser(reference value: 5.7+/-0.4 g/dl); type: tissue-based; conditions: 72 h, time 3 day
[23] = Toxicity in mouse assessed as effect on albumin level measured after 15 days by blood analyser(reference value: 2.6+/- 0.36 g/dl); conditions: 360 h

Compound: COc1cccc(CSc2nnc([C@@H](C)c3ccc4cc(OC)ccc4c3)n2-c2ccc(F)cc2)c1
IC50 (PC-3): 211 µM | IC50 (LNCaP [1]): 14.5 µM | IC50 (DU-145): 19.2 µM

Compound: COc1ccc2cc([C@H](C)c3nnc(SCc4ccc(Cl)cc4)n3-c3ccc(Cl)cc3)ccc2c1
IC50 (PC-3): 5.8 µM | IC50 (LNCaP [1]): 110 µM | IC50 (DU-145): 109 µM

Compound: COc1ccc2cc([C@H](C)c3nnc(SCc4c(Cl)cccc4Cl)n3-c3cccc(Cl)c3)ccc2c1
IC50 (PC-3): 165 µM | IC50 (LNCaP [1]): 73.7 µM | IC50 (DU-145): > 400 µM

Compound: COc1ccc2cc([C@H](C)c3nnc(SCc4c(Cl)cccc4Cl)n3-c3ccc(Cl)cc3)ccc2c1
IC50 (PC-3): 34.7 µM | IC50 (LNCaP [1]): > 400 µM | IC50 (DU-145): 36.1 µM

Compound: COc1ccc2cc([C@H](C)c3nnc(SCc4ccc(F)cc4)n3-c3ccc(Cl)cc3)ccc2c1
IC50 (PC-3): 10.8 µM | IC50 (LNCaP [1]): 33.9 µM | IC50 (DU-145): 33.6 µM

Compound: COc1ccc2cc([C@H](C)c3nnc(SCc4c(Cl)cccc4Cl)n3-c3ccc(F)cc3)ccc2c1
IC50 (PC-3): 216 µM | IC50 (LNCaP [1]): 12.2 µM | IC50 (DU-145): 12.2 µM

Compound: COc1ccc2cc([C@H](C)c3nnc(SCc4c(C)cc(C)cc4C)n3-c3cccc(Cl)c3)ccc2c1
IC50 (PC-3): 16.3 µM | IC50 (LNCaP [1]): > 400 µM | IC50 (DU-145): 93.3 µM

Compound: COc1ccc2cc([C@H](C)c3nnc(SCc4ccc(C)cc4)n3-c3ccc(F)cc3)ccc2c1
IC50 (PC-3): 229 µM | IC50 (LNCaP [1]): > 400 µM | IC50 (DU-145): 44.3 µM

Compound: COc1ccc2cc([C@H](C)c3nnc(SCc4ccccc4)n3-c3ccc(Cl)cc3)ccc2c1
IC50 (PC-3): 14.2 µM | IC50 (LNCaP [1]): 50.4 µM | IC50 (DU-145): 35.8 µM

Compound: COc1ccc2cc([C@H](C)c3nnc(SCc4ccc(F)cc4)n3-c3ccc(F)cc3)ccc2c1
IC50 (PC-3): > 400 µM | IC50 (LNCaP [1]): 104 µM | IC50 (DU-145): 60.2 µM

inhibition [2]: inactive | inhibition [3]: inactive | inhibition [4]: inactive | inhibition ([5]; time min <=120, in the assay text read “P38/MAPK” for “P28/MAPK”): inactive
Compound: COc1ccc(CSc2nnc([C@@H](C)c3ccc4cc(OC)ccc4c3)n2-c2ccc(F)cc2)cc1
IC50 (PC-3): > 400 µM | IC50 (LNCaP [1]): 22.8 µM | IC50 (DU-145): > 400 µM

Compound: COc1ccc(CSc2nnc([C@@H](C)c3ccc4cc(OC)ccc4c3)n2-c2ccc(Cl)cc2)cc1
IC50 (PC-3): > 400 µM | IC50 (LNCaP [1]): > 400 µM | IC50 (DU-145): 72.6 µM

Compound: COc1cccc(CSc2nnc([C@@H](C)c3ccc4cc(OC)ccc4c3)n2-c2ccc(Cl)cc2)c1
IC50 (PC-3): 138 µM | IC50 (LNCaP [1]): 162 µM | IC50 (DU-145): > 400 µM

Compound: COc1ccc2cc([C@H](C)c3nnc(SCc4ccc(C)cc4)n3-c3ccc(Cl)cc3)ccc2c1
IC50 (PC-3): 8.4 µM | IC50 (LNCaP [1]): 52.2 µM | IC50 (DU-145): 18.8 µM

Compound: COc1ccc2cc([C@H](C)C(=O)NNC(=S)Nc3ccc(C(F)(F)F)cc3)ccc2c1
IC50 (PC-3): 64.3 µM | IC50 (LNCaP [1]): 92.8 µM | IC50 (DU-145): 62.2 µM

inhibition [11]: Active | inhibition [2]: Active | inhibition [3]: Active | inhibition [4]: Active | inhibition ([5]; time min <=120): Active
Compound: COc1ccc2cc([C@H](C)c3nnc(SCc4c(C)cc(C)cc4C)n3-c3ccc(F)cc3)ccc2c1
Activity [6]: 7.15 mg/dL | Activity [7]: 5.6 mmol/L | Activity [8]: 21.5 mg/dL | Activity [9]: 3.6 g/dL | inhibition (INH) (LNCaP [10]): 55% | Activity [12]: 154 mg/dL | Activity [13]: 0.3 mg/dL | Activity (LNCaP [14]): Active | Activity (LNCaP [15]): Tde | Activity [16]: 137.5 mmol/L | Activity (LNCaP [17]): Tde | Activity [18]: 64.5 U/L | Activity [19]: 58 U/L | Activity (LNCaP [20]): Tde | Activity [21]: 0.25 mg/dL | IC50 (PC-3): 43.3 µM | Activity [22]: 5.3 g/dL | IC50 (LNCaP [1]): 2.21 µM | Activity [23]: 1.25 g/dL | IC50 (DU-145): 10.2 µM

Compound: COc1ccc2cc([C@H](C)c3nnc(SCc4ccc(Cl)cc4)n3-c3ccc(F)cc3)ccc2c1
IC50 (PC-3): > 400 µM | IC50 (LNCaP [1]): > 400 µM | IC50 (DU-145): 57.4 µM
